Broadly, the Kd is the constant that tells how readily two partners part at equilibrium.

For series [1], the system named is LNCaP. Kind of series: Cellular uptake in proliferating human LNCAP cells expressing androgen receptor after 24 hrs by gamma counting. In kind it is ADME, cell-based. An outline of the steps:
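Proliferating LNCaP monolayers exposed 24 h to a range of radioligand concentrations; whole-cell uptake measured.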

Series [2] concerns OVCAR-3. Kind of series: Cytotoxicity against human OVCAR-3 cells expressing androgen receptor assessed as cell survival at 3 uCi/mL after 48 hrs. It counts as functional. An outline of the steps:
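NIH:OVCAR-3 cells were grown for 48 h with the 125I-labelled compound, and survival was plotted against the extracellular concentration in μCi/mL.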

The test system of series [3] is LNCaP. The experiment in a line: Cellular uptake in single-cell suspension of nonproliferating human LNCAP cells expressing androgen receptor assessed as increase in cellular retention at 0.37 uCi/mL after 5 to 16 hrs by gamma counting. In kind it is ADME, cell-based. An outline of the steps:
(§1)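 Low-passage LNCaP held as single-cell suspension (non-proliferating) in RPMI-1640 with radioligand at 0.03 or 0.37 μCi/mL; whole-cell and nuclear radioactivity measured over time.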

The nature of series [4]: Clearance in peritoneum of athymic NCr mouse xenografted with human OVCAR-3 cells assessed as half life at 1.12 uCi, ip by gamma counting. As to conditions: in vivo; call rule not given here. It counts as ADME, organism-based. An outline of the steps:
(§2)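 Peritoneal clearance measured in athymic NCr-nu/nu mice bearing intraperitoneal NIH:OVCAR-3 xenografts after an ip dose of the 125I compound. The peritoneal cavity was lavaged, and 125I was counted in the lavage and in the recovered tumor cells. Half-lives were estimated from the clearance curves.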

Series [5] deals with Mus musculus. Kind of series: Toxicity in ip dosed athymic NCr mouse assessed as change in body weight measured after 21 days. As to conditions: in vivo, 504 h. It counts as organism-based.
For series [6], the system named is OVCAR-3. The experiment in a line: Antitumor activity against human OVCAR-3 cells xenografted in athymic NCr mouse assessed as number of cancer cells in peritoneum at 180 uCi, ip administered 9 days after tumor implantation as six fractionated doses every 4 days measured after 2 weeks of last dose by gamma counting. It counts as functional. An outline of the steps:
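OVCAR-3 ip xenografts in athymic mice; six fractionated ip doses every 4 days, total 180 μCi/mouse, with PBS or vehicle ip controls. Nonadherent tumor cells recovered by peritoneal lavage at necropsy, counted and pellet-weighed.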
For orientation: In xenograft studies the graft and the host belong to different species.

A short description of series [7]: Ratio of drug level in tumor to blood in athymic NCr mouse xenografted with human OVCAR-3 cells at 180 uCi, ip administered 9 days after tumor implantation as six fractionated doses every 4 days measured after 48 hrs by gamma counting. In kind it is ADME, organism-based. Conditions: tumour.
Series [8] concerns LNCaP. Kind of series: Cellular uptake in single-cell suspension of nonproliferating human LNCAP cells expressing androgen receptor at 0.03 uCi/mL up to 2 hrs by gamma counting. In kind it is ADME, cell-based. Conditions: TDE = time-dependent effect. An outline of the steps:
as §1

Series [9] concerns Serum. Kind of series: Stability in human serum assessed as half life at 10 to 20 uCi/mL by size-exclusion HPLC analysis. In kind it is ADME, cell-free. An outline of the steps: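 The compound was incubated with rabbit or human serum at ambient temperature, and aliquots were taken at 1, 5 and 24 h. Aliquots were run on size-exclusion HPLC (TSK3000; 0.1 M potassium phosphate/0.1 M Na2SO4, pH 6.8, then an acetonitrile gradient). Extracts were run on C18 reversed-phase HPLC (water/acetonitrile with 0.07% TFA). Half-lives came from a monoexponential fit.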

The nature of series [10]: Ratio of drug level in tumor to liver in athymic NCr mouse xenografted with human OVCAR-3 cells at 180 uCi, ip administered 9 days after tumor implantation as six fractionated doses every 4 days measured after 72 hrs by gamma counting. It counts as ADME, organism-based. Conditions: in vivo.
Series [11] can be described thus: Clearance in peritoneal cavity of athymic NCr mouse xenografted with human OVCAR-3 cells assessed as half life at 1.12 uCi, ip by gamma counting. It counts as ADME, organism-based. As to conditions: in vivo. An outline of the steps: as §2
Series [12] has as its target T1, Sex hormone-binding globulin (Homo sapiens, UniProt P04278).
T1 sequence (P04278 whole entry): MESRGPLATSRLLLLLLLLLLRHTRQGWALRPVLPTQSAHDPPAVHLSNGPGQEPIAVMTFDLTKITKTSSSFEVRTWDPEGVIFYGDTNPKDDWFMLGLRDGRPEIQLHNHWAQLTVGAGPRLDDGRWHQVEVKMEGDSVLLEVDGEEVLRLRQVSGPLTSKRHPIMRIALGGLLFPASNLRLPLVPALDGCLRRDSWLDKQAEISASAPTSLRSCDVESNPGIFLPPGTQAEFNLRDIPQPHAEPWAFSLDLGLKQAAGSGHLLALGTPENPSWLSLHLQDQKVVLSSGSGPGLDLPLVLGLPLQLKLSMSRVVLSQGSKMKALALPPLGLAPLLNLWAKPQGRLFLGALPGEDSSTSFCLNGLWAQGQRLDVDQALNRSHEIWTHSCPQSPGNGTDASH
Kind of series: Binding affinity to human sex hormone binding globulin at 20 uCi after 60 mins by reversed phase HPLC analysis. It counts as ADME. Conditions: 1 h.

The target in series [13] is Albumin (Mus musculus, UniProt P07724). Kind of series: Binding affinity to mouse serum albumin at 20 uCi after 60 mins by size-exclusion HPLC analysis. It counts as ADME. As to conditions: isolated protein, 1 h.
Series [14] has as its system Mus musculus. The experiment in a line: Toxicity in athymic NCr mouse xenografted with human OVCAR-3 cells assessed as hematocrit level at 0.25 mCi, ip administered 31 days after tumor implantation as single bolus dose measured 55 days after implantation by gamma counting in presence of SHBG (Rvb= 51.4 +/- 1.6 %). Conditions: in vivo, 1320 h. In kind it is organism-based.

The subject of series [15] is Lung. Kind of series: Biodistribution in lung of athymic NCr mouse xenografted with human OVCAR-3 cells assessed per gram of tissue at an average 39.5 uCi/dose, ip administered 9 days after tumor implantation as six fractionated doses every 4 days measured after 2 weeks of last dose by gamma counting. In kind it is ADME, organism-based. As to conditions: in vivo, 336 h. An outline of the steps: (§3)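 OVCAR-3-bearing and healthy athymic mice given fractionated ip doses on the six-dose every-4-days schedule; tissues, tumor and lavaged cells γ-counted at necropsy, %ID/g; DNA-bound 125I in cells measured as cpm/cell.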

The test system of series [16] is Blood. Kind of series: Biodistribution in blood of athymic NCr mouse xenografted with human OVCAR-3 cells assessed per gram of tissue at an average 39.5 uCi/dose, ip administered 9 days after tumor implantation as six fractionated doses every 4 days measured after 2 weeks of last dose by gamma counting. In kind it is ADME, organism-based. Conditions: in vivo, 336 h. An outline of the steps: as §3

Series [17] has as its system OVCAR-3. Kind of series: Antitumor activity against human OVCAR-3 cells xenografted in athymic NCr mouse assessed as solid tumor weight in peritoneum at 0.25 mCi, ip administered 31 days after tumor implantation as single bolus dose measured 55 days after implantation by gamma counting in presence of SHBG (Rvb= 1.9 +/- 0.8 g). It counts as functional.
Series [18] deals with T1, Sex hormone-binding globulin. Kind of series: Binding affinity to human sex hormone binding globulin after 30 mins by size-exclusion HPLC analysis. It counts as ADME. An outline of the steps:
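Purified human SHBG diluted in PBS pH 7.1 to a range of concentrations; radioligand in CH3CN (10 μL, ~5.4 μCi average) added, vortexed, 30 min at ambient temperature. Aliquots analysed by size-exclusion HPLC for SHBG-bound peak.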
(In gel filtration, larger molecules generally elute earlier.)

Albumin, sequence (P07724 whole entry): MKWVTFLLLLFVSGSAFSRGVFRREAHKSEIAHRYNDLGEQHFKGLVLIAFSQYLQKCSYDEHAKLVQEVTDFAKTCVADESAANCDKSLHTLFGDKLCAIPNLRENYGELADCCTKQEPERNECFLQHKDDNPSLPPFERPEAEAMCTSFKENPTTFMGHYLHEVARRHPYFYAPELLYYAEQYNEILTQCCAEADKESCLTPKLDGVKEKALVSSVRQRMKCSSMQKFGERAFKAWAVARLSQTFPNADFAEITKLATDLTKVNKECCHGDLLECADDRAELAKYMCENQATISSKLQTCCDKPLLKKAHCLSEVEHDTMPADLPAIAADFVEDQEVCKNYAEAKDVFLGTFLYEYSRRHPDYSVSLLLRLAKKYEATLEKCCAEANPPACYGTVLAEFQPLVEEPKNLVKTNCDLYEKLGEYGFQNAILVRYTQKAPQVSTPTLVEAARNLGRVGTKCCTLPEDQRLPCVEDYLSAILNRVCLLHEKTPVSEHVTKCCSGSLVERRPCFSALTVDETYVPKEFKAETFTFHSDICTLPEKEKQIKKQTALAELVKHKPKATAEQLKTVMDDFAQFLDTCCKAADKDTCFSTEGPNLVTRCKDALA

In the case of `C[C@]12CCC(=O)C[C@@H]1CC[C@@H]1[C@@H]2CC[C@]2(C)[C@@H](OC(=O)CCC(=O)O[C@H]3C[C@H](n4cc([125I])c(=O)[nH]c4=O)O[C@@H]3CO)CC[C@@H]12`, the Drug uptake result in [1] is listed as “Dose-dependent effect”; in series [8] it was “tde”. The Survival in series [2] was found to be 50%. Also, the “fold change (FC)” value in series [3] amounted to 10. For the same molecule, the t1/2 is 26 h in series [4], 14.7 h in series [9] and 68 h in series [11]. The Activity result in series [5] is recorded as “Non-toxic”; in [6] it was 380000000. The Ratio in series [7] was 36.5; in series [10], 21.8.

`C[C@]12CCC(=O)C[C@@H]1CC[C@@H]1[C@@H]2CC[C@]2(C)[C@@H](OC(=O)CCC(=O)O[C@H]3C[C@H](n4cc([125I])c(=O)[nH]c4=O)O[C@@H]3COP(=O)(O)O)CC[C@@H]12`: the Activity entry in [12] is recorded as “Active”; in series [13], “Active”; in series [14] it was 55.2%; in series [17] it was 1.2 g. Further, the Drug uptake in series [15] worked out at 0.008 %ID; in series [16] it was 0.003 %ID. In series [18], the Kd worked out at 17.2 nM. The Bmax in [18] (human, 0.5 h) was determined as 4.5 nM.

The record behind these values is ChEMBL document CHEMBL1155242, “Radiolabeled 5-iodo-3'-O-(17beta-succinyl-5alpha-androstan-3-one)-2'-deoxyuridine and its 5'-monophosphate for imaging and therapy of androgen receptor-positive cancers: synthesis and biological evaluation” (J Med Chem, 2009).
